From ChEMBL document CHEMBL1130345, “A technetium-99m SPECT imaging agent which targets the dopamine transporter in primate brain” (J Med Chem, 1997) come the findings set out here.

Values joined by “and” are separate entries in the source; they are usually repeats but may differ in a detail not shown here. Identical values can stand only once.

Assay [1] addresses Sodium-dependent dopamine transporter (Macaca fascicularis, UniProt Q9GJT6). In words: Inhibition of [3H]WIN-35428 binding to dopamine transporter using of Cynomolgus monkey caudate-putamen. Type of assay: tissue-based. The gist of the method:
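Caudate-putamen membranes (washed in 50 mM Tris-HCl pH 7.4, 3800g spins) incubated at 4 mg original wet tissue/mL with 0.3 nM [3H]WIN35,428 and 7–14 competitor concentrations in 50 mM Tris-HCl/100 mM NaCl pH 7.4, 2 h at 0–4 °C. Filtered on BSA-soaked GF/B filters, scintillation counting. Nonspecific binding defined with 30 μM (–)-cocaine. IC50 computed by EBDA; independent experiments in triplicate.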

Assay [2] addresses Sodium-dependent serotonin transporter. In words: Inhibition of [3H]- citalopram binding to serotonin transporter of Cynomolgus monkey caudate-putamen. It counts as tissue-based. The method in brief: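 Caudate-putamen membranes (washed in 50 mM Tris-HCl pH 7.4, 3800g spins) incubated at 4 mg original wet tissue/mL with 1 nM [3H]citalopram and 7–14 competitor concentrations in 50 mM Tris-HCl/100 mM NaCl pH 7.4, 2 h at 0–4 °C. Filtered on polyethylenimine-soaked GF/B filters, scintillation counting. Nonspecific binding defined with 1 μM fluoxetine. IC50 computed by EBDA; independent experiments in triplicate.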

The species entered for the next assay is Macaca fascicularis. In words: Relative affinity for dopamine and serotonin transporters.

Sodium-dependent dopamine transporter, sequence (Q9GJT6 whole entry): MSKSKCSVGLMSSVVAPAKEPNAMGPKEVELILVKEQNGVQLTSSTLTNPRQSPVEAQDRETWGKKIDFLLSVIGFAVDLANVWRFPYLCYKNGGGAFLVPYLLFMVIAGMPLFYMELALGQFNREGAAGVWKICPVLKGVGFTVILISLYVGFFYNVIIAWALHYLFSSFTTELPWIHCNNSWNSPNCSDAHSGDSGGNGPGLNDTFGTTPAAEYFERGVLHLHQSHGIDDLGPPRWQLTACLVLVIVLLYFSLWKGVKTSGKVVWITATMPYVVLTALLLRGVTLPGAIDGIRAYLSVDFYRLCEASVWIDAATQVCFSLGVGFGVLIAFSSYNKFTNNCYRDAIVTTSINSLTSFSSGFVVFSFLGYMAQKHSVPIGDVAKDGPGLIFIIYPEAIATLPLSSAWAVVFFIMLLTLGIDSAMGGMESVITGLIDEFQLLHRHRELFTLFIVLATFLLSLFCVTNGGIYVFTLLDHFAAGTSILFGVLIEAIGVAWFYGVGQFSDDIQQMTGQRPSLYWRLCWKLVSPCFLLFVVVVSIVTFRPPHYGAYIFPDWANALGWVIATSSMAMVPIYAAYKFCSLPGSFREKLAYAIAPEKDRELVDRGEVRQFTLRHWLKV

By IC50 is commonly meant the point on the concentration scale where inhibition reaches its midpoint. Turning to `COC(=O)C1C(c2ccc(F)cc2)CC2CCC1N2CCCCCc1ccccc1` (stereo not given), the IC50 turned out to be 3.4 nM in assay [1] and 49.9 nM in assay [2]. The Ratio in the assay listed under Macaca fascicularis stood at 15.
Turning to `COC(=O)[C@@H]1C2CCC(C[C@@H]1OC(c1ccc(F)cc1)c1ccc(F)cc1)N2Cc1ccccc1` (stereo not given in full), the IC50 in assay [2] is 4970 nM.
In the case of `COC(=O)[C@@H]1C2CCC(C[C@@H]1OC(c1ccc(F)cc1)c1ccc(F)cc1)N2CCCCCc1ccccc1` (stereo not given in full), the IC50 in assay [2] is 550 nM. Moreover, in the assay listed under Macaca fascicularis, the Ratio stood at 6.
`COC(=O)[C@@H]1C2CCC(C[C@@H]1OC(c1ccc(F)cc1)c1ccc(F)cc1)N2CCCc1ccccc1` (stereo not given in full): the IC50 in assay [2] was 19.7 nM.
`COC(=O)C1C(c2ccc(F)cc2)CC2CCC1N2CCCc1ccccc1` (stereo not given): the IC50 in assay [1] worked out at 1.4 nM; in assay [2], 133 nM. In addition, the Ratio in the assay listed under Macaca fascicularis worked out at 95.
Take “[N-[2-[(3'-N'-PROPYL-3''ALPHA-(BIS(4-FLUORORPHENYL)METHOXY)TROPANE-2''BETA-CARBOXYLIC ACID METHYL ESTER)(2-MERCAPTOETHYL)AMINO]ACETYL]-2-AMINOETHANETHIOLATO]RHENIUM(V) OXIDE (DIASTEREOMERIC MIX) [listing 1 of 2 here]”: the Ratio in the assay filed under Macaca fascicularis was found to be 90.
In the case of “[N-[2-[(3'-N'-PROPYL-3''ALPHA-(BIS(4-FLUORORPHENYL)METHOXY)TROPANE-2''BETA-CARBOXYLIC ACID METHYL ESTER)(2-MERCAPTOETHYL)AMINO]ACETYL]-2-AMINOETHANETHIOLATO]RHENIUM(V) OXIDE (DIASTEREOMERIC MIX) [listing 2 of 2 here]”, the IC50 in assay [1] was 482 nM and 616 nM and 343 nM.
For the molecule `COC(=O)C1C(c2ccc(F)cc2)CC2CCC1N2Cc1ccccc1` (stereo not given), the IC50 in assay [1] was found to be 58.9 nM; in assay [2] it was 1070 nM. Besides, in the assay filed under Macaca fascicularis, the Ratio came to 18.
